Test results taken from ChEMBL document CHEMBL1135824, “Interaction of designed sulfated flavanoids with antithrombin: lessons on the design of organic activators” (J Med Chem, 2002).
Blank lines part the entries; values can stand above or below the compound they belong to.

Experiments:
[1] = Observed dissociation constant of interaction with plasma antithrombin at 25 degree Celsius in 20 mM sodium phosphate buffer at a pH 7.4; format: ADME, cell-free
Procedure, shortened: (§1)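 Human plasma antithrombin (1 µM) with TNS (5 µM) was titrated with the sulfated flavanoid. Buffer was 20 mM sodium phosphate, 0.1 mM EDTA, 0.1% PEG 8000, at pH 6.0 (I 0.025) or 7.4 (I 0.035). Fluorescence decrease was read at 432 nm (excitation 330 nm). KD came from fitting to a quadratic equilibrium binding equation.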

[2] = Non ionic interaction with plasma antithrombin at 25 degree Celsius in 20 mM sodium phosphate buffer at a pH 6.0; format: ADME, cell-free
[3] = Non ionic interaction with plasma antithrombin at 25 degree Celsius in 20 mM sodium phosphate buffer at a pH 7.4; format: ADME, cell-free
[4] = target: Coagulation factor X (Homo sapiens) (UniProt P00742); assay: Second order rate constant for antithrombin inhibition of factor Xa in the presence of activator determined
Chain of Coagulation factor X (Homo sapiens) (P00742 41-179 limits assumed): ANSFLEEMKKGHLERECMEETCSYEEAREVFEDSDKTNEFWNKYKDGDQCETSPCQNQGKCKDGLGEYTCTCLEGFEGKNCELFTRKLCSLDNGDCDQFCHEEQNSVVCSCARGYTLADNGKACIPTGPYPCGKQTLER
Chain of Coagulation factor X (Homo sapiens) (P00742 235-488 limits assumed): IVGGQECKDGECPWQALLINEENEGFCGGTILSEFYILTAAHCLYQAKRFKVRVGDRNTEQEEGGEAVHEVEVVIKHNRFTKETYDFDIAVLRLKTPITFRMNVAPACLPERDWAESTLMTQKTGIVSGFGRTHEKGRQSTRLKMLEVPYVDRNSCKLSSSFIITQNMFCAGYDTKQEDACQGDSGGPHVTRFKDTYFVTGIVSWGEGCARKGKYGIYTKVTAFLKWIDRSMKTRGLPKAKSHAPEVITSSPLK

[5] = Observed dissociation constant of interaction with plasma antithrombin at 25 degree Celsius in 20 mM sodium phosphate buffer at a pH 6.0; format: ADME, cell-free; procedure, shortened: as §1
[6] = Second order rate constant for antithrombin inhibition of factor Xa in the presence of activator determined
[7] = Effect (4 uM) on second-order rate constant that accelerated inhibition of factor Xa by antithrombin-CS (0 uM) complex
[8] = Dissociation constant of CS-Antithrombin interaction at 25 degree Celsius 20 mM sodium phosphate buffer at pH 6.0 at 30 uM; format: functional
Procedure, shortened: (§2)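 Competitive titration of CS into plasma antithrombin–TNS complex with tetrasaccharide EFGH″ held at a fixed level, much above antithrombin. Competitor levels spanned 0.67–6.7 × its own antithrombin KD. Run at 25 °C in 20 mM sodium phosphate, 0.1 mM EDTA, 0.1% PEG 8000, pH 6.0, I 0.025. Read-out was the decrease in TNS fluorescence with rising CS. Antithrombin was freshly diluted from pH 7.4 stock.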

[9] = Effect (4 uM) on second-order rate constant that accelerated inhibition of factor Xa by antithrombin-CS (50 uM)complex
[10] = Dissociation constant of CS-Antithrombin interaction at 25 degree Celsius 20 mM sodium phosphate buffer at pH 6.0 at 4.5 uM; format: functional; procedure, shortened: as §2
[11] = Effect (2 uM)on second-order rate constant that accelerated inhibition of factor Xa by antithrombin-CS (0 uM) complex
[12] = Dissociation constant of CS-Antithrombin interaction at 25 degree Celsius 20 mM sodium phosphate buffer at pH 6.0 at 20 uM; format: functional; procedure, shortened: as §2
[13] = Dissociation constant of CS-Antithrombin interaction at 25 degree Celsius 20 mM sodium phosphate buffer at pH 6.0 at 0 uM; format: functional
[14] = Effect (0 uM) on second-order rate constant that accelerated inhibition of factor Xa by antithrombin-CS (50 uM)complex
[15] = Dissociation constant of CS-Antithrombin interaction at 25 degree Celsius 20 mM sodium phosphate buffer at pH 6.0 at 3.0 uM; format: functional; procedure, shortened: as §2
[16] = Effect (1 uM) on second-order rate constant that accelerated inhibition of factor Xa by antithrombin-CS (50 uM)complex
[17] = Effect (2 uM)on second-order rate constant that accelerated inhibition of factor Xa by antithrombin-CS (50 uM)complex
[18] = Effect (1 uM) on observed rate constant that accelerated inhibition of factor Xa by antithrombin-CS (0 uM) complex
[19] = Dissociation constant of CS-Antithrombin interaction at 25 degree Celsius 20 mM sodium phosphate buffer at pH 6.0 at 10 uM; format: functional; procedure, shortened: as §2

Kd [1]: 32.3 µM
Kd [2]: 380 µM
Kd [3]: 1100 µM
K ACT [4]: 3380 M⁻¹ s⁻¹
Kd [5]: 10.7 µM
SMILES: O=S(=O)(O)Oc1cc2c(c(OS(=O)(=O)O)c1)C[C@@H](OS(=O)(=O)O)[C@@H](c1ccc(OS(=O)(=O)O)c(OS(=O)(=O)O)c1)O2

KD non ionic [2]: 470 µM
kACT [6]: 2770 M⁻¹ s⁻¹
Kd [5]: 26.1 µM
SMILES: O=S(=O)(O)Oc1cc2c(c(OS(=O)(=O)O)c1)C[C@@H](OS(=O)(=O)O)[C@H](c1ccc(OS(=O)(=O)O)c(OS(=O)(=O)O)c1)O2 (racemic)

second-order rate constant [7]: 6400 M⁻¹ s⁻¹
second-order rate constant [9]: 7400 M⁻¹ s⁻¹
second-order rate constant [11]: 3200 M⁻¹ s⁻¹
second-order rate constant [14]: 2000 M⁻¹ s⁻¹
second-order rate constant [16]: 4300 M⁻¹ s⁻¹
second-order rate constant [17]: 4700 M⁻¹ s⁻¹
second-order rate constant [18]: 2400 M⁻¹ s⁻¹
SMILES: CO[C@H]1O[C@H](COS(=O)(=O)O)[C@@H](O[C@H]2O[C@@H](C(=O)O)[C@@H](O[C@H]3O[C@H](COS(=O)(=O)O)[C@@H](O[C@H]4O[C@H](C(=O)O)C[C@H](O)[C@H]4O)[C@H](OS(=O)(=O)O)[C@H]3NS(=O)(=O)O)[C@H](O)[C@H]2OS(=O)(=O)O)[C@H](OS(=O)(=O)O)[C@H]1OS(=O)(=O)O
KCS, APP [8]: 2.1 µM
KCS, APP [10]: 3.5 µM
KCS, APP [12]: 3.2 µM
KCS, APP [13]: 3.5 µM
KCS, APP [15]: 4.8 µM
KCS, APP [19]: 3.1 µM

Kd [1]: 17.9 µM
Kd [2]: 1000 µM
Kd [3]: 2200 µM
K ACT [4]: 6750 M⁻¹ s⁻¹
Kd [5]: 3.5 µM
SMILES: O=S(=O)(O)Oc1cc2c(c(OS(=O)(=O)O)c1)C[C@H](OS(=O)(=O)O)[C@@H](c1ccc(OS(=O)(=O)O)c(OS(=O)(=O)O)c1)O2
